Measured values: ChEMBL document CHEMBL1123084, “Decomposition reactions of (hydroxyalkyl) nitrosoureas and related compounds: possible relationship to carcinogenicity” (J Med Chem, 1985)

Columns and labels:
Assay type in all cases: ADME
[1] = Half life in 0.067 M (D2O), pH = 7.4
[2] = Half life in 0.10 M (D20), pH = 7.4; conditions: 0.10 M (D2O)
[3] = Half life in 0.067 M buffer, pH = 7.4
[4] = Half life in 0.10 M buffer, pH = 7.4
[5] = Half life in 0.067 M buffer, pH = 8
How it was run: (§1)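 Compound at 0.02-0.03 M was decomposed in sealed vials at 37 °C. The pH 3.0 medium was perchloric acid; the other pH values used 0.067 M phosphate buffer (pH 5.5, 6.0, 6.5, 8.0). Loss of starting material was followed by HPLC, and half-life came from first-order ln concentration vs time plots.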

[6] = Half life in 0.067 M (D20), pH = 6.5; conditions: 0.067 M (D2O); how it was run: as §1
[7] = Half life in 0.067 M (D20), pH = 5.5; conditions: 0.067 M (D2O); how it was run: as §1
[8] = Half life in 0.01 M HClO4, pH = 3.0; how it was run: as §1
[9] = Half life in 0.067 M (D20), pH = 6.0; conditions: 0.067 M (D2O); how it was run: as §1
[10] = Half life in buffer
How it was run: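 Compound was dissolved in pH 7.4 phosphate buffer (0.067 or 0.1 M) in sealed vials at 37 °C. Loss of parent was monitored by HPLC, and the first-order half-life was derived from ln concentration vs time.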

Molecule `CC(O)CN(N=O)C(N)=O` (stereo unspecified) has a half-life [1] of 70 min, a half-life [2] of 37.2 min and a half-life ([3]; 0.067 M buffer) of 14.5 min. For the same molecule, the T1/2 ([3]; buffer) was 9.5 min, the half-life [4] was 20 min and the half-life [5] was 6.5 min. The half-life [6] was 26 min, the half-life [7] was 410 min and the half-life [8] was 600 min. For the same molecule, the half-life [9] was 120 min and the half-life [10] was 15 min.
